eIF4H FP inh = inhibitors of RNA binding by human eIF4H; eIF4H fluorescence polarization binding assay; AID 2012; actives 0.94% (n = 290,000); inhibition, % at 35 µM; Q15056;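 further: calls also rest on retests at 20 µM and on dose response follow-up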
MLLE-PAM2 inh = blocks PAM2 peptide binding to the PABP1 MLLE domain; P11940; GST-MLLE / FITC-PAM2 fluorescence polarization; inhibition, % at 20 µM; actives 0.36% (n = 360,000); AID 588489; in the data active means inhibition above about 35%, passing the limit was not always enough;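 further: plate controls were DMSO wells with GST-MLLE for no effect and wells lacking GST-MLLE protein for full effect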
PABP FP inh = blocks human PABP binding to poly(A) RNA; fluorescence polarization; calls only at 35 µM; actives 1% (n = 290,000); AID 2014;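 further: calls also rest on retests at 20 µM and on dose response follow-up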
HCV core dimer = blocks dimerization of HCV core protein; inhibition, % at 5 µM; actives 0.33% (n = 300,000); TR-FRET GST/Flag-core106 dimerization, 1536-well;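 active means inhibition above the mean of all tested compounds plus 3 SD, set per screening campaign, cut at about 45% in these data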
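Assay system: tagged HCV core106 pair (GST and Flag); medium: KF-containing HEPES buffer, pH 7.45, DTT, CHAPS, BSA; also added: Eu donor and XL665 acceptor anti-tag antibodies; dosing: 5 µM single dose; timing: compound-protein-antibody incubation 4 h at 22.5 °C; signal: TR-FRET 671 and 617 nm emission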
eIF4E-4G inh = inhibitors of eIF4E and eIF4G interaction in translation initiation; P63073+Q04637; TR-FRET eIF4E-eIF4GI(517-606) binding, 2 h; inhibition, % at 21.7 µM; actives 0.37% (n = 220,000); AID 782;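 active means inhibition above about 30%, limit read from the data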;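 further: 0% = full FRET control wells and 100% = background wells lacking eIF4GI fragment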
SUMO HTRF inh = inhibitors of human SUMOylation (UBC9) | P63279 | inhibition, % at 35 µM | actives 0.36% (n = 290,000) | HTRF SUMOylation assay, SAE1/SAE2 + UBC9, in vitro; in the data active means inhibition above about 50%, passing the limit was not always enough; inconclusive means no clear call, values can overlap the other calls
Target sequence (P63279 whole entry, looked up): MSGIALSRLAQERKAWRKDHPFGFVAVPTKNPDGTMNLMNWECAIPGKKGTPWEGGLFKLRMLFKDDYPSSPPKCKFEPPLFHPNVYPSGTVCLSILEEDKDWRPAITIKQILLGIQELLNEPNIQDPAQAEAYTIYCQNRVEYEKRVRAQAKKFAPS
Numbers without * were called inactive. Most compounds without a hit are left out; they make up all but 1.8% or so of the library. Unless noted, how the calls were made is not given here.

Screening O=C(Nc1nc(-c2cccs2)cs1)c1ccco1 returned eIF4H FP inh 0, MLLE-PAM2 inh 14, PABP FP inh inactive, HCV core dimer 4, eIF4E-4G inh 4 and SUMO HTRF inh -28.
Screening O=C1C=C(O)c2cccc3cccc1c23 returned eIF4H FP inh 58*, MLLE-PAM2 inh 70*, PABP FP inh active, HCV core dimer 3 and SUMO HTRF inh -6.
COC(=O)C1=C(C)N(C)C(=O)NC1c1cc2c(cc1[N+](=O)[O-])OCO2 (stereo not drawn) was read as eIF4H FP inh 111, MLLE-PAM2 inh -15, PABP FP inh inactive, HCV core dimer 0, eIF4E-4G inh 4 and SUMO HTRF inh 66*.
C=CCn1c(SCC(=O)c2cc(C)n(C)c2C)nnc1-c1ccncc1 was read as eIF4H FP inh 83*, MLLE-PAM2 inh -8, PABP FP inh inactive, HCV core dimer -2, eIF4E-4G inh -1 and SUMO HTRF inh 17.
Screening COc1ccc2c(c1)c(C(O)CN1CCN(Cc3ccc4c(c3)OCO4)CC1)c(C)n2C (stereo not drawn) returned eIF4H FP inh 10, MLLE-PAM2 inh 0, PABP FP inh inactive, HCV core dimer 8, eIF4E-4G inh -3 and SUMO HTRF inh 18.
Screening COc1ccc(C2NC3=C(CCCC3)C(C#N)(C#N)C2(C#N)C#N)cc1 (stereo not drawn) returned eIF4H FP inh inconclusive, PABP FP inh inconclusive, HCV core dimer 15 and SUMO HTRF inh 21.
For O=c1c2ccccc2nnn1CSc1nc2ccccc2[nH]1 the results were eIF4H FP inh -5, MLLE-PAM2 inh -7, PABP FP inh inactive, HCV core dimer -7, eIF4E-4G inh 2 and SUMO HTRF inh -15.
For COc1ccc(CCN2CCCn3c2nc2c3c(=O)n(C)c(=O)n2C)cc1OC the results were eIF4H FP inh -4, MLLE-PAM2 inh -9, PABP FP inh inactive and SUMO HTRF inh -8.
`Cc1ccc(S(=O)(=O)NC2=NCN(C(C)C)CN2)cc1` gave eIF4H FP inh -2, MLLE-PAM2 inh 1, PABP FP inh inactive, HCV core dimer 7 and SUMO HTRF inh 2.
COC/C=C/C1=CC2=CC(=O)C(C)(OC(=O)c3cnc4ccccc4n3)C(=O)C2=CN1Cc1ccccc1 (stereo not drawn) was read as eIF4H FP inh 59*, MLLE-PAM2 inh 1, PABP FP inh inactive, HCV core dimer 28, eIF4E-4G inh 3 and SUMO HTRF inh -7.
`COc1ccc(NC(=O)n2ncc3cc(Cl)ccc32)cc1OC` gave eIF4H FP inh -8, MLLE-PAM2 inh 7, PABP FP inh inactive, HCV core dimer -5 and SUMO HTRF inh 5.
Screening O=C1/C(=C/c2cccnc2)SC(=S)N1c1ccc(F)cc1 returned eIF4H FP inh 2, MLLE-PAM2 inh 43*, PABP FP inh inactive, HCV core dimer -1, eIF4E-4G inh -5 and SUMO HTRF inh 5.
For COc1ccc(NC(=O)CSC2=C(C#N)C(c3ccco3)C(C(=O)Nc3nc4ccccc4s3)=C(C)N2)cc1 (stereo not drawn) the results were MLLE-PAM2 inh 5 and HCV core dimer 48*.
Screening CCc1ccc(NC(=S)N2CCCC(C(F)(F)F)C2)cc1 (stereo not drawn) returned eIF4H FP inh 2, MLLE-PAM2 inh -75, PABP FP inh inactive, HCV core dimer -3, eIF4E-4G inh -4 and SUMO HTRF inh 12.
`COc1ccc2c(c1)-c1nc(/N=C/c3c(O)ccc4ccccc34)sc1CC2` gave eIF4H FP inh -1, MLLE-PAM2 inh 4, PABP FP inh inactive, eIF4E-4G inh 3 and SUMO HTRF inh 57*.
Screening C#CCOCCOCCOCCNc1nc(N2CCN(C(=O)[C@H]([C@@H](C)CC)n3cc([C@@H](N)CC(C)C)nn3)CC2)nc(N2CCN(C(=O)[C@H](CCCCN)n3cc([C@@H](N)CC(C)C)nn3)CC2)n1 returned eIF4H FP inh 55*, PABP FP inh active, HCV core dimer -9, eIF4E-4G inh 3 and SUMO HTRF inh 5.
Screening Cc1cc(/C=N/NC(=O)Cn2c3ccccc3c(=O)c3ccccc32)c(C)n1-c1ccccc1 returned eIF4H FP inh -4, MLLE-PAM2 inh -6, PABP FP inh inactive, HCV core dimer 62*, eIF4E-4G inh -10 and SUMO HTRF inh 8.
For O=C(c1cc2ccccc2oc1=O)N(Cc1ccccc1F)C1CCS(=O)(=O)C1 (stereo not drawn) the results were eIF4H FP inh -8, MLLE-PAM2 inh 6, PABP FP inh inactive, HCV core dimer 0 and SUMO HTRF inh 22.
Screening COc1cc(C(=O)c2nccc3cc(OC)c(OC)cc23)c([N+](=O)[O-])cc1OC returned eIF4H FP inh 4, MLLE-PAM2 inh 7, PABP FP inh inactive, HCV core dimer -1, eIF4E-4G inh 0 and SUMO HTRF inh 87*.
`CN(c1ccc(Cl)cc1)c1cc(=O)n(C)c2ccccc12` gave eIF4H FP inh 8, MLLE-PAM2 inh 7, PABP FP inh inactive, HCV core dimer 67*, eIF4E-4G inh -3 and SUMO HTRF inh 14.
Screening O=C(CSc1ccccn1)N/N=C/c1ccccc1[N+](=O)[O-] returned eIF4H FP inh active, MLLE-PAM2 inh -5, PABP FP inh active, HCV core dimer -6, eIF4E-4G inh 21 and SUMO HTRF inh -9.
Screening O=C(c1cccnc1)N1CCN(c2ccc3ccccc3n2)CC1 returned eIF4H FP inh 0, MLLE-PAM2 inh -3, PABP FP inh inactive, HCV core dimer -9, eIF4E-4G inh 8 and SUMO HTRF inh -7.
For CN(C)c1ccc(C(=O)c2ccccc2)cc1 the results were eIF4H FP inh -1, MLLE-PAM2 inh 4, PABP FP inh inactive, HCV core dimer -2, eIF4E-4G inh 2 and SUMO HTRF inh 11.
`CC(C(=O)Nc1cccc([N+](=O)[O-])c1)N1C(=O)NC2(CCCC2)C1=O` (stereo not drawn) gave eIF4H FP inh -10, MLLE-PAM2 inh -2, PABP FP inh inactive, HCV core dimer 1 and SUMO HTRF inh 14.
COCCN1CCc2[nH]c(=S)[nH]c(=O)c2C1 was read as eIF4H FP inh -8, MLLE-PAM2 inh 40, PABP FP inh inactive, HCV core dimer -6, eIF4E-4G inh -3 and SUMO HTRF inh 8.
For CC1CCN(c2ccc(NC(=S)NC(=O)c3ccc(-c4cccc([N+](=O)[O-])c4)o3)cc2)CC1 the results were eIF4H FP inh 11, MLLE-PAM2 inh 40*, PABP FP inh inactive, HCV core dimer 16, eIF4E-4G inh -22 and SUMO HTRF inh -7.
`COC(=O)[C@@]1(C)[C@H]2C(=O)N(C)C(=O)[C@H]2[C@H]2CN=C(SC)N21` gave MLLE-PAM2 inh 3.
For O=S(=O)(Nc1cc(Sc2cccc3cccnc23)c(O)c2ccccc12)c1ccccc1 the results were eIF4H FP inh 75*, PABP FP inh active, eIF4E-4G inh 1 and SUMO HTRF inh 24.
For Brc1ccc(-c2csc(/N=C/N3CCCC3)n2)cc1 the results were eIF4H FP inh active, MLLE-PAM2 inh 11, PABP FP inh active, HCV core dimer 7, eIF4E-4G inh 0 and SUMO HTRF inh -5.
O=c1[nH]cnc2scc(-c3ccc(-c4ccccc4)cc3)c12 was read as eIF4H FP inh 59, MLLE-PAM2 inh -7, PABP FP inh active, HCV core dimer 2, eIF4E-4G inh 3 and SUMO HTRF inh 18.
For CCC(C)N(C(=O)CSc1ccc(NC(C)=O)cc1)C1CCS(=O)(=O)C1 (stereo not drawn) the results were eIF4H FP inh -16, MLLE-PAM2 inh 45*, PABP FP inh inactive, HCV core dimer 0, eIF4E-4G inh 1 and SUMO HTRF inh 10.
O=C(Oc1ccc(Nc2ncnc3ccccc23)cc1)c1cccnc1 was read as eIF4H FP inh -7, MLLE-PAM2 inh 10, PABP FP inh inactive, eIF4E-4G inh -1 and SUMO HTRF inh 1.
